The text below walks through data of ChEMBL document CHEMBL4477209, “Indole-2-carboxamide-based MmpL3 Inhibitors Show Exceptional Antitubercular Activity in an Animal Model of Tuberculosis Infection” (J Med Chem, 2016).

Data set [1] concerns Mycobacterium tuberculosis H37Rv. In words: Inhibition of MmpL3 in clinical isolates of drug sensitive Mycobacterium tuberculosis H37Rv after 7 to 14 days by alamar blue assay.
Data set [2] relates to Mycobacterium tuberculosis. Nature of the data set: Inhibition of MmpL3 in clinical isolates of drug sensitive Mycobacterium tuberculosis V4207 after 7 to 14 days by alamar blue assay.
Data set [3] is described as follows: Selectivity index, ratio of IC50 for african green monkey Vero cells to MIC for clinical isolates of Mycobacterium tuberculosis. The data set is classed as toxicity. Conditions: read-out: Selectivity Index.
Data set [4] can be described thus: Stability in human hepatocytes assessed as compound remaining at 1 uM after 2 hrs. Type of data set: ADME, cell-based, Hepatocyte. Conditions: read-out: Stability. The essentials:
(§1)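 Hepatocytes from human, mouse, rat or dog incubated with 1 μM starting concentration for 2 h; percent of parent compound remaining.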

Data set [5] is described as follows: Stability in rat hepatocytes assessed as compound remaining at 1 uM after 2 hrs. The data set is classed as ADME, cell-based, Hepatocyte. The conditions noted are these: read-out: Stability. In outline:
as §1

A short description of data set [6]: Stability in dog hepatocytes assessed as compound remaining at 1 uM after 2 hrs. The data set is classed as ADME, cell-based, Canis lupus familiaris, Hepatocyte. Conditions: read-out: Stability. In outline: as §1
The nature of data set [7]: Stability in human liver microsomes assessed as compound remaining at 3 uM after 1 hr. The data set is classed as ADME, Microsome. The conditions noted are these: read-out: Stability. The essentials:
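Human liver microsomes incubated with 3 μM starting concentration for 1 h; percent of compound remaining.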

The target in a further data set is Cytochrome P450 2D6 (Homo sapiens, UniProt P10635). Nature of the data set: Inhibition of CYP2D6 (unknown origin). Type of data set: ADME.
A short description of data set [8]: Permeability across apical to basolateral side in human Caco2 cells. The data set is classed as ADME, cell-based. The conditions noted are these: Caco-2, read-out: permeability.
Data set [9] addresses T1, Nuclear receptor subfamily 1 group I member 3 (Homo sapiens, UniProt Q14994).
T1 sequence (Q14994 whole entry): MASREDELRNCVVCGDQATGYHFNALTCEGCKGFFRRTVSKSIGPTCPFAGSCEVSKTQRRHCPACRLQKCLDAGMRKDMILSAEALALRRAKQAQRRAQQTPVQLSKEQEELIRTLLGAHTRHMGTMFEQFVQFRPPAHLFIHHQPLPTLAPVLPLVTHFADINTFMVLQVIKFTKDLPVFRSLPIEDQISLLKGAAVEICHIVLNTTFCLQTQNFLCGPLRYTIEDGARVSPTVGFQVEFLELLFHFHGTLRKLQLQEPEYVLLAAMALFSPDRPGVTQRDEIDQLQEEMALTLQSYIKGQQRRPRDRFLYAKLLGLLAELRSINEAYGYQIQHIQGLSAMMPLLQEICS
Nature of the data set: Transactivation of CAR (unknown origin) assessed as upregulation of CYP2B6 at 3 to 8 microg/ml. The data set is classed as ADME. The essentials: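 Nuclear receptor reporter-gene induction assay, with reporters coupled to PXR, CAR or AhR. Compound was tested at 0.1–1, 3 and 8 μg/mL. Positive controls were rifampin for PXR, CITCO for CAR and 3-methylcholanthrene for AhR.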

A short description of data set [10]: Mutagenicity in Salmonella typhimurium TA100. Type of data set: toxicity. Conditions: salmonella enterica subsp. enterica serovar typhimurium.
The nature of data set [11]: Mutagenicity in Salmonella typhimurium TA98 assessed as increase in ratio of revertant colonies at 500 microg/plate in presence of S9 liver fraction relative to control. The data set is classed as toxicity, subcellular. Conditions: salmonella enterica subsp. enterica serovar typhimurium. In outline: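 Bacterial reverse mutation test in S. typhimurium TA98 with S9 liver fraction, at 500 and 5000 μg/plate. Revertant colony count expressed as a ratio to the DMSO solvent control; 2-aminoanthracene as positive control.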

The nature of data set [12]: Tmax in BALB/c mouse plasma at 100 mg/kg administered via oral gavage after 0.25 to 24 hrs by LC-MS analysis. The data set is classed as ADME, organism-based. In outline:
(§2)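 Female BALB/c mice (20 g) got a single 100 mg/kg oral gavage dose. Three animals were sacrificed per time point at 0, 0.25, 0.5, 1, 2, 4, 8 and 24 h. Cardiac blood was spun at 12 000g, 4 °C for plasma. Lungs were bead-beaten in water and the supernatant taken. Both matrices were quantified by LC-MS/MS with an indole-2-carboxamide internal standard. Parameters came from noncompartmental analysis.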

A short description of data set [13]: Tmax in BALB/c mouse lung at 100 mg/kg administered via oral gavage after 0.25 to 24 hrs by LC-MS analysis. Type of data set: ADME, organism-based. In outline:
as §2

The test system of data set [14] is Mycobacterium tuberculosis. In words: Antimycobacterial activity against Mycobacterium tuberculosis H37Rv infected in BALB/c mouse model assessed as reduction in CFU counts in lungs administered daily via oral gavage for 5 days per week measured after 14 to 28 days post dosage relative to control. The data set is classed as functional, organism-based. The essentials:
(§3)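 Female BALB/c mice, 4-6 weeks old, aerosol-infected with H37Rv (about 10^3 CFU); five mice taken on day 1 for lung implantation CFU. From day 1, 12.5, 25, 50 or 100 mg/kg in 0.5% carboxymethylcellulose by daily oral gavage, 5 days/week. Ethambutol 100 mg/kg as positive control, untreated infected mice as negative, 5 mice per group. Lung homogenates plated on 7H11 selective agar on days 14 and 28.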

Data set [15] relates to Mycobacterium tuberculosis. In words: Antimycobacterial activity against Mycobacterium tuberculosis H37Rv infected in BALB/c mouse model assessed as reduction in CFU counts in lung at 100 mg/kg administered daily via oral gavage for 5 days per week measured after 14 days post dosage relative to control. Type of data set: functional. The essentials:
as §3

Data set [16] concerns Mycobacterium tuberculosis. In words: Antimycobacterial activity against Mycobacterium tuberculosis H37Rv assessed as growth inhibition at 0.25 times MIC after 7 to 14 days in presence of 0.25 times MIC of rifampin by alamar blue assay based by Bliss synergy model analysis. Type of data set: functional. The essentials:
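Checkerboard of 2-fold dilutions, 4.0 to 0.0313 × MIC of each drug combined with rifampin. M. tuberculosis H37Rv at 1 × 10^4 CFU per well in 200 μL. Single-drug, blank and full-growth controls included. alamarBlue read-out, percent inhibition calculated. Bliss independence applied to wells below 1 × MIC; Δfaxy > 0 taken as synergy, < 0 as antagonism.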

Data set [17] has as its system Mycobacterium tuberculosis. Nature of the data set: Antimycobacterial activity against Mycobacterium tuberculosis H37Rv grown on serum isolated from 100 mg/kg, po treated BALB/c mouse for 30 to 120 mins assessed as reduction in bacterial growth followed by bacterial addition incubated for 7 days by alamar blue reagent based serum inhibition titration assay. The data set is classed as functional, organism-based. The essentials:
(§4)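 Six-week-old female BALB/c mice (20 g) given one oral dose as suspension in 0.5% CMC in water; isoniazid 10 mg/kg as positive control, vehicle as negative. Serum collected at 30, 60 and 120 min, pooled from three mice per time point, 2-fold serially diluted. 10^4 CFU H37Rv added per well, 7 days at 37 °C. alamarBlue added for 16−18 h, fluorescence read at Ex544/Em590 and plotted against serum titration.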

Data set [18] can be described thus: Oral bioavailability in BALB/c mouse at 100 mg/kg administered for 30 to 120 mins followed by Mycobacterium tuberculosis H37Rv addition to compound treated serum incubated for 7 days by alamar blue reagent based serum inhibition titration assay. The data set is classed as ADME, organism-based. The conditions noted are these: in vivo. The essentials: as §4

Values after ≈ are worked out from the molar mass of the structure shown. Active and inactive are the calls of the source. The rule behind the calls is not given here.

Sequence of Cytochrome P450 2D6 (P10635 whole entry): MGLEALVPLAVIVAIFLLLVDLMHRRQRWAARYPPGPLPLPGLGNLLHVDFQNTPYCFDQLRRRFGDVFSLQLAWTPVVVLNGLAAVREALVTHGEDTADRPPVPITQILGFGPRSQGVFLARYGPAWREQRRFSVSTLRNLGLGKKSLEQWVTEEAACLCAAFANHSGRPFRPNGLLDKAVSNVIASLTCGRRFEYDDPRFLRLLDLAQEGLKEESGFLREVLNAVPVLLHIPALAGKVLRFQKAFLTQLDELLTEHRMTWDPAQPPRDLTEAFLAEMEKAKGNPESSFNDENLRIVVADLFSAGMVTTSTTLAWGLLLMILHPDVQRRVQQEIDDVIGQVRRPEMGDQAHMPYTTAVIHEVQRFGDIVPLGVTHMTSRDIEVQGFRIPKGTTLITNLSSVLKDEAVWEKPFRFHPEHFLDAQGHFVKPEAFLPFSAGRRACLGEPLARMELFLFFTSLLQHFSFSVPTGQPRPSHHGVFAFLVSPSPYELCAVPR

Compound `C[C@@H]1[C@H]2C[C@@H](C[C@H]1NC(=O)c1cc3c(F)cc(F)cc3[nH]1)C2(C)C` registered an MIC90 in data set [1] of 0.012 µM (≈ 0.00399 µg/mL). This compound also showed an MIC in data set [2] of 23 µM (≈ 7.65 µg/mL). For the same compound, the selectivity ratio in data set [3] is ≥ 16000. Further, the remaining at 2 h, 1 µM in data set [4] is 52%; in [5], 0.7%; in [6], 18%. Also, the remaining at 1 h, 3 µM in data set [7] came to 69.5%. Moreover, the “inhibition (INH)” value on Cytochrome P450 2D6 is listed as 36.6%. The Papp A→B in [8] was determined as 0.19 ×10⁻⁶ cm/s. For the same compound, the Activity result in [9] is “Active”; in data set [10] it was “Non-Toxic”; in data set [14], “Dose-dependent effect”; in [15], 1.71 log10CFU. In addition, in [11], the “fold change (FC)” value worked out at 2.5. In addition, the Tmax in data set [12] and in data set [13] was 4 h throughout. For the same compound, the “growth inhibition (GI)” value in [16] was 99.4%. For the same compound, the outcome in [17] was Active. The Drug uptake entry in data set [18] is “Active”.
